According to ChEMBL document CHEMBL2406954, “Improved flavodoxin inhibitors with potential therapeutic effects against Helicobacter pylori infection” (J Med Chem, 2013):
In brackets after ≈: the same amount, converted by molar mass. Activity calls are given as the source filed them. The rule behind the calls is not given here.

Key:
[1] = Cytotoxicity in human HeLa cells after 24 hrs by XTT assay; type: cell-based
Summary of the method: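 HeLa cells, 30,000 per well in DMEM with 10% fetal serum and penicillin/streptomycin. Compound added from DMSO to final 0.1, 0.25, 0.5, 1, 10, 25, 50, 75, 100 µM; DMSO-only controls. 24 h at 37 °C, then medium exchanged for phenol red-free medium, XTT-PMS added, 4 h at 37 °C, absorbance read at 450 and 500 nm. Two experiments, each in triplicate.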

[2] = tested on: Helicobacter pylori; assay: Bactericidal activity against Helicobacter pylori at 2 times MIC; type: functional, organism-based
[3] = Therapeutic index, ratio of MCC for human HeLa cells to MIC for Helicobacter pylori; type: cell-based; conditions: read-out: TI
[4] = Binding affinity to Helicobacter pyroli flavodoxin expressed in Escherichia coli by isothermal titration calorimetry analysis; parameters: species or system Helicobacter pylori
Summary of the method: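 ITC at 25°C: degassed 20 µM protein titrated with ~500 µM inhibitor, both in 50 mM EPPS pH 9.0, 5% DMSO. Injection heats fitted to a 1:1 binding model for Kd.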

[5] = tested on: Helicobacter pylori; assay: Antibacterial activity against Helicobacter pylori after 28 hrs by microdilution method; type: functional

Row | SMILES | MCC at 24 h [1] | Activity [2] | selectivity ratio [3] | Kd [4] | MIC [5]
1 | COC(=O)/C=C/c1cc(C(F)(F)F)cc(C(F)(F)F)c1 | 100 µM |  |  |  | 
2 | COc1ccc(C(=O)OCCSc2ccc([N+](=O)[O-])c3nonc23)cc1 | 8 µM |  |  |  | 
3 | COc1ccc(C2(C)SCc3cc(C)c(C)cc3CS2)cc1 | 100 µM |  |  |  | 
4 | O=[N+]([O-])/C=C/c1c(F)cc(Cl)cc1F | 20 µM | Active | 37.7 | 7.4 µM | 0.53 µM (≈ 0.116 µg/mL)
5 | COC(=O)C1=C(c2ccccc2Cl)Oc2ccc([N+](=O)[O-])cc2C1 | 70 µM |  |  |  | 
6 | O=[N+]([O-])/C=C/c1cc(C(F)(F)F)ccc1F | 8 µM |  | 15.1 | 4.4 µM | 0.53 µM (≈ 0.125 µg/mL)
7 | O=[N+]([O-])/C=C/c1cccc(C(F)(F)F)c1 | 40 µM | Active | 8.4 | 7.9 µM | 4.75 µM (≈ 1.03 µg/mL)
8 | O=C(OCCSc1ccc([N+](=O)[O-])c2nonc12)c1ccc(Cl)cc1Cl | 4 µM |  |  |  | 
9 | NS(=O)(=O)c1ccc(SCCO)c2nonc12 | 100 µM |  |  |  | 
10 | O=C(Nc1ccccc1)OCCSc1ccc([N+](=O)[O-])c2nonc12 | 2.2 µM |  |  |  | 
11 | COc1ccc(CSc2ccc(S(N)(=O)=O)c3nonc23)cc1 | 12 µM |  |  |  | 
12 | O=[N+]([O-])/C=C/c1ccc(I)cc1 | 10 µM | Active | 9.4 | 6.6 µM | 1.06 µM (≈ 0.292 µg/mL)
13 | O=[N+]([O-])C1=Cc2cc(Cl)ccc2NC1c1ccc(F)cc1 (configuration not stated) |  |  |  | 33 µM | 
14 | O=C(Nc1ccc(Cl)cc1Cl)OCCSc1ccc([N+](=O)[O-])c2nonc12 | 1.7 µM |  |  |  | 
15 | O=[N+]([O-])/C=C/c1ccccc1C(F)(F)F | 0.1 µM |  | 0.04 | 8.8 µM | 2.4 µM (≈ 0.521 µg/mL)
16 | O=[N+]([O-])/C=C/c1ccc(F)cc1 | 20 µM | Active | 18.9 | 40 µM | 1.06 µM (≈ 0.177 µg/mL)
17 | O=[N+]([O-])/C=C/c1ccc(F)cc1Br | 10 µM |  | 2.1 | 19 µM | 4.8 µM (≈ 1.18 µg/mL)
18 | O=[N+]([O-])C1=Cc2cc(Cl)cc(Cl)c2OC1c1ccc(Br)cc1 (configuration not stated) |  |  |  | 25 µM | 
19 | CN(C)c1ccc([N+](=O)[O-])c2nonc12 | 100 µM |  |  |  | 
20 | O=[N+]([O-])C1=Cc2cc(Cl)cc(Cl)c2OC1c1ccc(F)cc1 (configuration not stated) | 6 µM |  |  |  | 
21 | Cc1ccc(Sc2ccc([N+](=O)[O-])c3nonc23)cc1 | 1.3 µM |  |  |  | 

Row | SMILES | MCC at 24 h [1] | Activity [2] | selectivity ratio [3] | Kd [4] | MIC [5]
22 | O=[N+]([O-])/C=C/c1cc(C(F)(F)F)cc(C(F)(F)F)c1 | 3.5 µM |  | 1.5 | 3.5 µM | 2.4 µM (≈ 0.684 µg/mL)
23 | O=[N+]([O-])/C=C/c1ccccc1I | 1 µM |  | 0.2 | 16 µM | 4.8 µM (≈ 1.32 µg/mL)
24 | CCOC(=O)C1=Cc2cc(Cl)cc(Cl)c2OC1c1ccc(F)cc1 (configuration not stated) | 12 µM |  |  |  | 
25 | O=[N+]([O-])C1=Cc2cc(Cl)ccc2OC1c1ccc(F)cc1 (configuration not stated) | 6 µM |  |  |  | 
26 | O=[N+]([O-])C1=Cc2c(ccc3ccccc23)OC1c1ccc(F)cc1 (configuration not stated) | 10 µM | Active | 8.3 | 0.78 µM | 1.2 µM (≈ 0.386 µg/mL)
27 | COc1ccc(CSc2ccc(N)c3nonc23)cc1 | 100 µM |  |  |  | 
28 | O=[N+]([O-])C1=Cc2cc(Cl)ccc2OC1c1ccc(Cl)cc1 (configuration not stated) | 6 µM |  |  |  | 
29 | O=C(O)/C=C/c1cc(C(F)(F)F)cc(C(F)(F)F)c1 | 100 µM |  |  |  | 
30 | O=[N+]([O-])C1=Cc2cc(Cl)cc(Cl)c2OC1c1ccc(I)cc1 (configuration not stated) | 10 µM |  |  |  | 
31 | O=[N+]([O-])/C=C/c1cc(Cl)cc(Cl)c1 | 2 µM |  | 0.8 | 0.67 µM | 2.4 µM (≈ 0.523 µg/mL)
32 | O=[N+]([O-])/C=C/c1cc(Cl)cc(Br)c1 | 2.7 µM |  |  | 10 µM | 
33 | O=[N+]([O-])/C=C/c1c(F)c(F)c(F)c(F)c1F | 0.01 µM |  | 0.001 | 10 µM | 8 µM (≈ 1.91 µg/mL)
34 | COc1cccc(/C=C(\C)[N+](=O)[O-])c1 | 0.7 µM |  | 0.3 | 5.5 µM | 2.4 µM (≈ 0.464 µg/mL)
35 | CSc1ccc(C2Oc3ccccc3C=C2[N+](=O)[O-])cc1 (configuration not stated) | 1 µM |  |  |  | 
36 | O=[N+]([O-])/C=C/c1ccc(Br)cc1 | 8 µM | Active | 15.1 | 4.1 µM | 0.53 µM (≈ 0.121 µg/mL)
37 | O=[N+]([O-])/C=C/c1ccc(Cl)c(C(F)(F)F)c1 | 5 µM |  | 4.7 | 2.8 µM | 1.06 µM (≈ 0.267 µg/mL)
38 | COc1ccc(CSc2ccc([N+](=O)[O-])c3nonc23)cc1 | 1.7 µM |  |  |  | 
39 | COc1ccc(CCCSc2ccc([N+](=O)[O-])c3nonc23)cc1 | 1 µM |  |  |  | 
40 | Brc1cccc2nsnc12 | 100 µM |  |  |  | 
41 | COc1ccc(Sc2ccc([N+](=O)[O-])c3nonc23)cc1 | 3 µM | Active | 1.5 | 2.6 µM | 2 µM (≈ 0.607 µg/mL)
